Rows were chosen to be rich in hits. Some 0.86% of all compounds tested hit in one or more screens of this group.
CCR6 antagonist – CCR6 receptor antagonists, primary screen, cell-based, CHO-K1, luminescence, beta-arrestin, uHTS | C-C chemokine receptor type 6 (Homo sapiens), P51684 | CHO-K1 CCR6 PathHunter beta-arrestin, CCL20-stimulated | inhibition, % at 20 µM | 340,000 compounds, 0.49% hits | AID 493098, 2011;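 active = compounds whose inhibition of the agonist-driven luminescence signal at 20 µM reaches about 50%, limit read from the data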;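 also: cells stimulated with CCL20 at 14 nM final; plate controls were DMSO with CCL20 for no effect and DMSO without agonist for full effect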
Target sequence (P51684 whole entry, looked up): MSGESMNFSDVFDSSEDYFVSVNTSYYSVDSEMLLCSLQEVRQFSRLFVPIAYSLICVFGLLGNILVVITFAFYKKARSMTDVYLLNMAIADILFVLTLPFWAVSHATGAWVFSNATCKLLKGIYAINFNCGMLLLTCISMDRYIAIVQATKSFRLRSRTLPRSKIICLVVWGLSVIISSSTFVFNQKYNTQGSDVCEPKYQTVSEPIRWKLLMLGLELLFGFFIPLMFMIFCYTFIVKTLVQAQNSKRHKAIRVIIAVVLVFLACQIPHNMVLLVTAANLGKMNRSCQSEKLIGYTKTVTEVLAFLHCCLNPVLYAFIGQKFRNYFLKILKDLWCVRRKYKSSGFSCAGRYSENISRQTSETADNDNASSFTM
APJ antagonist – antagonists of human apelin receptor APJ, primary screen, CHO-K1 cells, beta-arrestin complementation, luminescence. AID 2521, 2010. P35414. 330,000 compounds, 0.32% hits. inhibition, % at 20 µM;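 active = inhibition above about 40% at 20 µM, limit read from the data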;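 also: cells challenged with 10 nM apelin-13 agonist together with compound; plate controls were apelin-13 plus DMSO wells for no effect and DMSO wells lacking apelin-13 for full effect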
CXCR6 inh – CXCR6 receptor inhibitors, primary screen, cell-based, beta-arrestin, luminescence, CHO-K1 PathHunter, 1536-well | C-X-C chemokine receptor type 6 (Homo sapiens), O00574 | inhibition, % at 20 µM | 360,000 compounds, 0.36% hits; in the data active = inhibition above about 34%, passing the limit was not always enough;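 also: antagonist mode with CXCL16 agonist at 10 nM final; 0% = 10 nM CXCL16 with DMSO and 100% = unstimulated wells without agonist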
iPSC survival up – enhancers of single-cell hiPSC survival, primary screen, ATPlite luminescence; 100% = ROCK inhibitor wells, 0% = DMSO; survival enhancement, % at 20 µM; 360,000 compounds, 0.044% hits; AID 602274, 2012; in the data active = survival enhancement above about 18%;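 also: cells exposed to compounds for 16 hours before the ATP read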
DAGLB inh – DAGLB lipase inhibitors, primary screen, biochemical, fluorescence, HTS; 340,000 compounds, 0.059% hits; AID 504411, 2011; inhibition, % at 5.17 µM; HEK293T DAGLB membrane lysate, EnzChek fluorogenic substrate; in the data active = inhibition above about 34%;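 also: 0% = enzyme with vehicle and 100% = wells lacking enzyme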
APJ agonist – agonists of human apelin receptor APJ, primary screen, CHO-K1 cells, PathHunter beta-arrestin, luminescence | 0% DMSO wells, 100% apelin | activation, % at 20 µM | 330,000 compounds, 0.11% hits;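 active = activation more than six SD over the plate average, tested at 20 µM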;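 also: 0% = DMSO alone and 100% = apelin-13 at 10 nM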
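Test system: CHO-K1 APJ beta-arrestin complementation cell line | Compound: Single test compound dose, 20 µM final, 1% DMSO | Incubation: Compound 90 min 25 °C, reagent 1 h | Measured by: beta-gal luminescence | Read-out basis: APJ–arrestin association signal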
APJ antag conf – APJ antagonists blocking beta-arrestin recruitment, confirmation, cell-based, luminescence, single concentration, uHTS hits. shares compounds with APJ antagonist. antagonist mode. inhibition, % at 20 µM. 950 compounds, 66% hits. AID 2766, 2010; in the data active = inhibition above about 50%
* = called active by the depositor; / = no result given.

SMILES | CCR6 antagonist | APJ antagonist | CXCR6 inh | iPSC survival up | DAGLB inh | APJ agonist | APJ antag conf
COc1ccc(C(=O)Nc2cc(C)nn2-c2cccc(F)c2)cc1OC | -2 | -10 | 5 | 0 | -2 | -5 | /
COc1ccc(C(=O)NNC(=S)NC(=O)c2cc(-c3ccccc3)nc3ccccc23)cc1 | 27 | 28 | 24 | -3 | 10 | 1 | /
C[C@]12c3[nH]c4cc(-c5ccco5)ccc4c3CCN1C(=O)[C@@H](CC(=O)NCc1ccco1)C[C@@H]2C(=O)N1CCOCC1 | 16 | / | 4 | 1 | 1 | / | /
Cc1ccc(N=C2C(=O)Nc3ccc(Br)cc32)cc1 | 54* | 68* | 36 | 0 | 0 | -16 | 156*
COc1cc([N+](=O)[O-])ccc1NC(=S)NNC(=O)CCC(=O)Nc1ccccc1Cl | 34 | 45* | 31 | 0 | 11 | -14 | 51*
CCOc1ccc2[nH]c(SCC(=O)OC)c([N+](=O)[O-])c2c1 | 42 | 39 | 25 | 0 | 1 | -3 | /
C=C[C@@H]1c2cc(C)ccc2N(S(=O)(=O)c2ccc(C)cc2)[C@H](c2ccccc2)C1(C#N)C#N | 11 | -16 | 0 | 2 | -5 | -1 | /
CS(=O)(=O)Nc1ccc(S(=O)(=O)NC2CCCCC2)cc1 | 4 | 46* | -7 | -1 | -1 | -3 | 28
O=C(COC(=O)c1cnccn1)c1cccc([N+](=O)[O-])c1 | 53* | 42* | 32 | 3 | 1 | -13 | 79*
O=C(NNc1ncc(C(F)(F)F)cc1Cl)c1ccc(Cl)c(Cl)c1 | 22 | 13 | -4 | 0 | -1 | -5 | /
Cc1cc(C)c2c(CN3CCCCC3)cc(=O)oc2c1 | 18 | 43* | -2 | 0 | -6 | -1 | 22
O=C(Cc1ccc(F)cc1)N1CCN(c2ccc([N+](=O)[O-])cc2)CC1 | 6 | 5 | -4 | 0 | 3 | -1 | /
Cc1ccc(N=Nc2c(C)[nH]n(C(N)=S)c2=O)cc1 | 26 | 6 | 21 | -3 | 0 | -1 | /
Cc1cc(S(=O)(=O)c2ccc([N+](=O)[O-])cn2)ccc1Br | -6 | -35 | 16 | 1 | -3 | 19 | /
COc1ccc(NS(=O)(=O)c2ccc3ccccc3c2)c2ncccc12 | 32 | 66* | 20 | -1 | -1 | -12 | 52*
CCN1/C(=C/C=C/c2sc3ccccc3[n+]2CC)Sc2ccccc21 | 38 | 49* | 19 | -6 | 12 | 6 | 121*
COc1ccc(C(=O)CNc2cccc(F)c2)cc1 | 60* | 45* | 35 | 0 | 0 | -11 | 95*
COc1ccccc1NCC(=O)c1ccc(Cl)cc1 | 71* | 72* | 38 | 0 | -4 | -16 | 110*
O=C(C1CCN(S(=O)(=O)c2cnc[nH]2)CC1)N1CCn2c1nc1ccccc12 | 67* | 61* | 56* | 6 | 2 | -14 | 101*
Cc1ccc(S(=O)(=O)Nc2cccc3cccnc23)c([N+](=O)[O-])c1 | 49 | 58* | 30 | 0 | -2 | -24 | 56*
Cc1cccc2c1NC(=O)C2=Nc1ccc(Cl)cc1 | 76* | 63* | 32 | 0 | 1 | -14 | 94*
CCOc1cc(N2CCOCC2)c(OCC)cc1NC(=O)COC(=O)c1c(C)noc1C | / | / | 7 | -3 | 0 | / | /
CCOc1cc(/C=C2/SC(=S)N(CC3CCCO3)C2=O)ccc1O (stereo not drawn) | 67* | 48* | 51* | 2 | -1 | -7 | 101*
O=[N+]([O-])c1cccc(C=NNc2ccccc2)c1 | 25 | / | 6 | 2 | 1 | / | /
CCOC(=O)N(C)C[C@H]1OCc2cnnn2CCCC(=O)N([C@@H](C)CO)C[C@H]1C | / | / | 0 | -1 | 4 | / | /
SMILES | CCR6 antagonist | APJ antagonist | CXCR6 inh | iPSC survival up | DAGLB inh | APJ agonist | APJ antag conf
O=C1/C(=C\c2cccc(O)c2O)SC(=S)N1Cc1ccccc1 | 47 | 42* | 35 | 0 | 15 | -8 | 68*
O=c1c(N=Nc2ccc(O)cc2)c(-c2ccccc2)[nH]n1-c1ccc([N+](=O)[O-])cc1 | 52* | 54* | 37 | 0 | 3 | -6 | 43
CC(=O)c1cccc(NC(=O)Cn2cnc(S(=O)(=O)N3CCC(C)CC3)c2)c1 | -3 | 42* | -9 | 0 | -1 | -3 | 23
O=C1C2C3C=CC(C3)C2C(=O)N1/N=C/c1cc(Br)cc([N+](=O)[O-])c1O (stereo not drawn) | 54* | 42* | 37 | -2 | 23 | -5 | 52*
CC(=O)c1ccc(NC(=O)CSc2n[nH]c(-c3cccnc3)n2)cc1 | -8 | 1 | 4 | 0 | -1 | 1 | /
O=C(c1ccco1)N1CCN(C(=O)C2(S(=O)(=O)c3ccc(Cl)cc3)CC2)CC1 | -3 | 41* | 6 | 3 | -3 | 2 | 14
CCOC(=O)C1=C(c2ccccc2)Nc2ncnn2C1c1ccc(C(=O)O)cc1 (stereo not drawn) | 4 | 9 | -8 | -1 | 0 | 5 | /
CCN(CC)c1ccc(C(=O)NNC(=O)CNC(=O)c2ccco2)cc1 | 4 | 14 | 6 | -1 | 1 | -3 | /
C/C=C/c1ccc(OCCCCN(C)Cc2ccccc2)c(OC)c1 | 1 | 51* | 8 | 0 | -2 | -5 | 18
CC(=O)c1cccc(NC(=O)C(=O)c2cn(CC(=O)N3CCCCC3)c3ccccc23)c1 | -4 | 5 | 5 | 0 | -4 | 1 | /
C=CCN1C(=O)/C(=C\C=C2\N(C)c3ccccc3C2(C)C)SC1=S | 71* | 57* | 30 | -2 | -6 | -7 | 82*
O=C(CCC(=O)c1cccs1)OCC(=O)c1ccc(Cl)s1 | 14 | 41* | 10 | 2 | -4 | -2 | -2
Nc1ccc(CCc2ccc(N)cc2)cc1 | 1 | -4 | 7 | -1 | 1 | -2 | /
O=C(Cc1ccc(F)cc1)OCC(=O)c1cc2ccccc2o1 | 89* | 77* | 11 | -2 | -9 | -12 | 90*
CC(=O)c1sc(NS(=O)(=O)c2ccc(C)cc2)nc1C | -1 | 53* | 1 | -3 | 4 | -2 | 23
Cc1cccn2c(=O)c3cc(C(=O)NC4CCCCC4)c(=N)n(Cc4ccccc4)c3nc12 | 12 | 52* | 2 | 0 | 0 | -12 | 30
COc1ccc(S(=O)(=O)NNc2nc(C)cc(C)n2)cc1Br | 30 | 54* | 21 | 0 | -2 | -18 | 52*
O=C(c1cc(Br)ccc1O)N1CCN(S(=O)(=O)Cc2ccccc2)CC1 | 6 | 20 | -3 | 0 | 1 | -3 | /

Assay outcomes from PubChem.
